Measurements as given in PMC3478735 (ACS Nano, 2012).

What was measured:
HeLa cells [1] = experiment: Endosomal escape, codelivery of Calcein, fluorescence microscopy; assay type: cell-based, human
Outline: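 HeLa cells plated 48 h ahead to ≥70% confluence. Calcein 0.25 mM added alone or with nanocomplexes (100 nM siRNA) in DMEM + 10% bovine serum, 1 h, 37 °C. Cells washed three times in PBS and imaged live (FITC filter). Cells with diffuse cytoplasmic fluorescence counted in ≥8 random fields, normalised to total cells (500–800 per carrier per experiment), reported as mean % per field.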

HeLa cells [2] = experiment: Uptake of myr-TP-LyP-1 nanocomplexes in the presence of endocytosis inhibitors; assay type: cell-based, human; details: inhibitor 1 h at 37 °C, then nanocomplexes (2 μM peptide, 100 nM siRNA) 1 h, flow cytometry
Outline: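 HeLa cells at ~70% confluence. Small-molecule inhibitors applied 1 h at 37 °C. Then nanocomplexes of labelled peptide (2 μM) with GFP siRNA (100 nM) added for a further 1 h at 37 °C. Cells washed three times with cold PBS, trypsinised, and uptake read by flow cytometry.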

C[C@@H](O)[C@@H]1NC(=O)[C@H](CCCNC(=N)N)NC(=O)[C@H](CCCCN)NC(=O)[C@H](CC(N)=O)NC(=O)CNC(=O)[C@@H](N)CSSC[C@@H](C(=O)O)NC(=O)CNC(=O)[C@H](CCCNC(=N)N)NC1=O [LyP-1]
endosomal escape (HeLa cells [1]): little or no endosomal escape

CCCCCCCCCC(=O)NC(CN1CCOCC1)C(O)c1ccccc1 (stereo not shown) [PDMP]
uptake of myr-TP-LyP-1 nanocomplexes in the presence of the inhibitor (HeLa cells [2]): significantly decreased

N=C(N)NC(=O)c1nc(Cl)c(N)nc1N [amiloride]
uptake of myr-TP-LyP-1 nanocomplexes in the presence of the inhibitor (HeLa cells [2]): significantly decreased

OCC1OC(O)CC(O)C1O (stereo not shown) [deoxyglucose]
uptake of myr-TP-LyP-1 nanocomplexes in the presence of the inhibitor (HeLa cells [2]): significantly decreased
